This sample holds only a part of the variants without activity.
B1: tRNA (parent)
chain: CUCUCGGUAGCCAAGUUGGUUUAAGGCGCAAGACUUUAAUUUAUCACUACGAAAUCUUGAGAUCGGGCGUUCGACUCGCCCCCGGGAGAUUUUUUCCUCGAGCAA

Variants of: B1
Test: nonsense suppression (GFP-seq) (ratio to wild type); higher = more function; SUP4oc tRNA, yeast GFP reporter sort-seq
Outline: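 To measure nonsense suppression, tRNA variants from a library carrying ~3% random mutations were integrated into the yeast genome alongside RFP and a GFP ochre reporter under galactose control. Growth took place in raffinose/galactose medium supplemented with 80 mg/L adenine, followed by sorting into GFP/RFP bins and Illumina sequencing of each bin (phred ≥30). For each variant with ≥100 reads and ≥30 cells, the bin median GFP/RFP values were weighted by its estimated cell share per bin and referenced to the unmutated parent tRNA.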

CUCUCGGUAGCCAAGUUGGUUUAAGGCGCACGACUUUAAUUUAUCACUACGAAAUCUUGAGAUCGGGCGUUGGACUCUCCCCCGGGAGAUUUUUUCCUCGAGCAA and CUCUCGGUAGCCAAGUUGGUUUAAGGCGCAGGACUUUAAUUUAUCACUACGAAAUCUUGAGAUCGGCCGUUCGACUCGCCCCCGAGAGAUUUUUUCCUCGAGCAA cannot be ordered by nonsense suppression: at most 0.026 for the first, at most 0.026 for the second.

First: CUCUCGGUAGCCAAGUUGGUUUAAGGCGCAGGACUUUAAUUUAUCACUACGAAAUCUUGAGAUCGGGCGUUCGACUCGCCCCUGGGAGAUUUUUUCCUCGAGCAA
Second: CUCUCGGUAGCCAAGUUGGUUUAAGGCGCAGGACUUUAAUUUAUCACUACGAAAUCUUGAGAUCGGGCGUUCGACUCGCCCCAGGGAGAUUUUUUCCUCGAGCAA
The nonsense suppression of the first is higher: 0.0743 for the first, 0.0481 for the second.

Compared with CUCUCGGUAGCCAAGUUGGUUUAAGGCGCAGGACUUUAAUUUAUCACUACGAAAUCUUGACAUCGGGCGUUCGACUCGCCCCCGGGAGAUUUUUUCCUCGAGCAA, CUCUCGGUAGCCAAGUUGGUUUAAGGCGCAGGACUUUAAUUUAUCACUACGAAAUCUUGAAAUCGGGCGUUCGACUCGCCCCCGGGAGAUUUUUUCCUCGAGCAA is higher in nonsense suppression: 0.275 for the first, 0.8 for the second.

Going from CUCUCGGUAGCCAAGUUGGUUUAAGGCGCAUGACUUUAAUUUAUCACUACGAAAUCUUGAGUUCGGGCGUUCGACUCGCCCCCGGGAGAUUUUUUCCUCGAGCAA to CUCUCGGUAGCCAAGUUGGUUUAAGGCGCAGGACUUUAAUUUAUCACUACGAAAUCUUGAGAACGGGCGUUCGACUCGCCCCCGGGAGAUUUUUUCCUCGAGCAA, the nonsense suppression rises from 0.0539 to 0.684.

Going from CUCUCGGUAGCCAAGUUGGUUUAAGGCGCAGGACUUUAAUUUAUCACUACGAAAUCUUGAGACCGGGCGUUCGACUCGCCCCCGGGAGAUUUUUUCCUCGAGCAA to CUCUCGGUAGCCAAGUUGGUUUAAGGCGCAGGACUUUAAUUUAUCACUACGAAAUCUUGAGAGCGGGCGUUCGACUCGCCCCCGGGAGAUUUUUUCCUCGAGCAA, the nonsense suppression falls from 0.333 to 0.0741.

Going from CUCUCGGUAGCCAAGUUGGUUUAAGGCGCACGACUUUAAUUUAUCACUACGAAAUCUUGUGAUCGGGCGUUCGAAUCGCCCCCGGGAGAUUUUUUCCUCGAGCAA to CUCUCGGUAGCCAAGUUGGUUUAAGGCGCAGGACAUUAAUUUAUCACUACGAAAUCUUGAGAUCGGGCGUUCGACUCGCCCCCGGGAGAUUUUUUCCUCGAGCAA, the nonsense suppression falls from 1.23 to 0.0292.

First: CUCUCGGUAGCCAAGUUGGUUUAAGGCGCAGGACCUUAAUUUAUCACUACGAAAUCUUGAGAUCGGGCGUUCGACUCGCCCCCGGGAGAUUUUUUCCUCGAGCAA
Second: CUCUCGGUAGCCAAGUUGGUUUAAGGCGCAGGACUUUAAUUUAUCACUACGAAAUCUUGAGAUCGGGCGUGCGACUCGCCCCCGGGAGAUUUUUUCCUCGAGCAA
The nonsense suppression of the first is higher: 0.0321 for the first, at most 0.026 for the second.

CUCUCGGUAGCCAAGUUGGUUUAAGGCGCAGGGCUUUAAUUUAUCACUACGAAAUAUUGAGAUCUGGCGUUCGACUCGCCCCCGGGAGAUUUUUUCCUCGAGCAA and CUCUCGGUAGCCAAGUUGGUUUAAGGCGCACGACUUUAAUUUAUCACUACGAAAUCUUGAGAUCGGGCGUUCGACUCGCCCCCUGGAGAUUUUUUCCUCGAGCAA cannot be ordered by nonsense suppression: at most 0.026 for the first, at most 0.026 for the second.

CUCUCGGUAGCCAAGUUGGUUUAAGGCGCACGACUUUAAUUUAUCACUACGAAAUCUUGAGAUCGCGCGUUCGACUCGCCCCCGUGAGAUUUUUUCCUCGAGCAA and CUCUCGGUAGCCAAGUUGGUUUAAGGCGCACUACUUUAAUUUAUCACUACGAAAUCUUGAGAUCGGGCGUUCGACUCGCCCCCGGGAGAUUUUUUCCUCGAGCAA cannot be ordered by nonsense suppression: at most 0.026 for the first, at most 0.026 for the second.

Compared with CUCUCGGUAGCCAAGUUGGUUUAAGGCGCAGGGCUUUAAUUUAUCACUACGAAACCUUGAAAUCGGGCGUUCGACUCGCCCCCGGGAGAUUUUUUCCUCGAGCAA, CUCUCGGUAGCCAAGUUGGUUUAAGGCGCAGGACUUUAAUUUAUCACUACGAAAUCUUGAGAUCGGGCGUUCGACUCGUCCCCGGGAGAUUUUUUCCUCGAGCAA is higher in nonsense suppression: 0.727 for the first, 0.77 for the second.

CUCUCGGUAGCCAAGUUGGUUUAAGGCGCAGGACUUUAAUUUAUCACUACGAAAUCCUGAGAUCGGGCGUUCGACUCACCCCCGGAAGAUUUUUUCCUCGAGCAA and CUCUCGGUAGCCAAGUUGGUUUAAGGCGCACGACUUUAAUUUAUCACUACGAAAUCUUGAAAUCGGGCGUUCGAGUCGCCCCCGGGAGAUUUUUUCCUCGAGCAA cannot be ordered by nonsense suppression: at most 0.026 for the first, at most 0.026 for the second.

Compared with CUCUCGGUAGCCAAGUUGGUUUAAGGCGCAGGACUUUAAUUUAUCACUACGAAAUCUUGAGAUCGGGCGUACAACUUGCCCCCGGGAGAUUUUUUCCUCGAGCAA, CUCUCGGUAGCCAAGUUGGUUUAAGGCGCAGGACUUUAAUUUAUCACUACGAAAUCUUGAGAUCGGGCGUUCGACUCGCCCCCGGGGGAUUUUUUCCUCGAGCAA is higher in nonsense suppression: at most 0.026 for the first, 0.762 for the second.

Compared with CUCUCGGUAGCCAAGUUGGUUUAAGGCGCAGGACUUUAAUUUAUCACUACGAAAUCAUGAGAUCGGGCGUUCGACUCGCCCCCGGGAGAUUUUUUCCUCGAGCAA, CUCUCGGUAGCCAAGUUGGUUUAAGGCGCACGACUUUAAUUUAUCACUACGAAAUCUUCAGAUCGGGCGUUCGACUCGCCCCCGGGAGAUUUUUUCCUCGAGCAA is lower in nonsense suppression: 0.136 for the first, at most 0.026 for the second.

CUCUCGGUAGCCAAGUUGGUUUAAGGCGCAUGACUUUAAUUUAUCACUACGAAAUAUUGAGAUCGGGCGCUCGACUCGCCCCCGGGAGGUUUUUUCCUCGAGCAA and CUCUCGGUAGCCAAGUUGGUUUAAGGCGCAGGAUUUUAAUUUAUCACUACGAAAUCUUGAGAUCGGGCGUUCGACUCGCCCCCGGGAGAUUUUUUCCUCGAGCAA cannot be ordered by nonsense suppression: at most 0.026 for the first, at most 0.026 for the second.

Compared with CUCUCGGUAGCCAAGUUGGUUUAAGGCGCAGGACUUUAAUUUAUCACUACGAAUUCUUGAGAUCGGGCGUUCGACUCGCCCCCGGGAGAUUUUUUCCUCGAGCAA, CUCUCGGUAGCCAAGUUGGUUUAAGGCGCAGGACUUUAAUUUAUCACUACGAACUCUUGAGAUCGGGCGUUCGACUCGCCCCCGGGAGAUUUUUUCCUCGAGCAA is lower in nonsense suppression: 0.627 for the first, 0.0977 for the second.

First: CUCUCGGUAGCCAAGUUGGUUUAAGGCGCAGGACUUUAAUUUAUCACUACGAAAUCUUGCGAUCGGGCGUUCGACUCGCCCCCGGGAGAUUUUUUCCUCGAGCAA
Second: CUCUCGGUAGCCAAGUUGGUUUAAGGCGCAUGACUUUAAUUUAUCACUACGAAAUCUUGCGAUCGCGCGAUCGACUCGCCCCCGAGAGAUUUUUUCCUCGAGCAA
The nonsense suppression of the first is higher: 0.177 for the first, at most 0.026 for the second.

First: CUCUCGGUAGCCAAGUUGGUUUAAGGCGCAGGACUUUAAUUUAUCACUACGAAAUCUUGAGAUCGGGCGUUCGAUUCGCCCCCGGGAGAUUUUUUCCUCGAGCAA
Second: CUCUCGGUAGCCAAGUUGGUUUAAGGCGCAGGACUUUAAUUUAUCACUACGAAAUCUUGAGAUCGGGCGUUCGAAUCGCCCCCGGGAGAUUUUUUCCUCGAGCAA
The nonsense suppression of the first is lower: 1.05 for the first, 1.06 for the second.

Going from CUCUCGGUAGCCAAGUUGGUUUAAGGCGCAGGACUUUAAUUUAUCACUACGAAAUCUUGAGAUCGGGCGUUCGACUCGCCCUCGGGAGAUUUUUUCCUCGAGCAA to CUCUCGGUAGCCAAGUUGGUUUAAGGCGCAUGACUUUAAUUUAUCACUACGAAAUCUUGCGAUCGGGCGUUCGACUCGCCCCCGGGAGAUUUUUUCCUCGAGCAA, the nonsense suppression falls from 0.25 to 0.0348.

First: CUCUCGGUAGCCAAGUUGGUUUAAGGCGCAUGACUUUAAUUUAUCACUACGAAAUCUUGUGAUCGGGCGUUCGACUCGCCCCCGGGAGAUUUUUUCCUCGAGCAA
Second: CUCUCGGUAGCCAAGUUGGUUUAAGGCGCAUGACUUUAAUUUAUCACUACGAAAUCUUGAGAUCGGGCGUUCGACUCGCCCCCGGGAGAUUUUUUCCUCGAGCAA
The nonsense suppression of the first is higher: 0.647 for the first, 0.177 for the second.

Going from CUCUCGGUAGCCAAGUUGGUUUAAGGCGCAGGACUUUAAUUUAUCACUACGAAAUCUUGAGAUCGGGCGUUCGACUCGCCCCCGGGAGAUUUUUUCCUCGAGCAA to CUCUCGGUAGCCAAGUUGGUUUAAGGCGCAUGACUUUAAUUUAUCACUACGAAAUCUUGAGAUUGGGCGUUUGACUCGCCCCCGGGAGAUUUUUUCCUCGAGCAA, the nonsense suppression falls from 1.08 to at most 0.026.

First: CUCUCGGUAGCCAAGUUGGUUUAAGGCGCAGGACUUUAAUUUAUCACUACGAAAUCUUGAGAUCGGGCGUUCAACUCGCCCCCGGGAGAUUUUUUCCUCGAGCAA
Second: CUCUCGGUAGCCAAGUUGGUUUAAGGCGCAUGACUUUAAUUUAUCACUACGAAAUCUUGAGAUCGGGCGUUCGAAUCGCCCCCGGGAGAUUUUUUCCUCGAGCAA
The nonsense suppression of the first is lower: 0.366 for the first, 0.758 for the second.

First: CUCUCGGUAGCCAAGUUGGUUUAAGGCGCACGACUUUAAUUUAUCACUACGAAAUCUUGAGAUCGGGCGUUCGACGCGCCCCCGGGAGAUUUUUUCCUCGAGCAA
Second: CUCUCGGUAGCCAAGUUGGUUUAAGGCGCAGGACUUUAAUUUAUCACUACGAAAUCUUGAGAUCGGGCGUUCGUCUCGCCCCCGGGAGAUUUUUUCCUCGAGCAA
The nonsense suppression of the first is lower: at most 0.026 for the first, 0.029 for the second.

Compared with CUCUCGGUAGCCAAGUUGGUUUAAGGCGCACGACUUUAAUUUAUCACUACGAAAUCAUGAGAUCGGGCGUUCGACUCGCCCCCGGGAGAUUUUUUCCUCGAGCAA, CUCUCGGUAGCCAAGUUGGUUUAAGGCGCACGACUUUAAUUUAUCACUACGAAAUCUUGAGGUCGGGCGUUCGACUCACCCCCGGGAGAUUUUUUCCUCGAGCAA is lower in nonsense suppression: 0.219 for the first, at most 0.026 for the second.

Going from CUCUCGGUAGCCAAGUUGGUUUAAGGCGCAGGACUUUAAUUUAUCACUACGAAAUCUUGAGAUCGGGCGUUCGACUCGCCCCCAGGAGAUUUUUUCCUCGAGCAA to CUCUCGGUAGCCAAGUUGGUUUAAGGCGCAUGACUUUAAUUUAUCACUACGAAAUCUUGCGAUCGGGCGUUCGAAUCGCCCCCGGGAGAUUUUUUCCUCGAGCAA, the nonsense suppression rises from at most 0.026 to 0.184.

Going from CUCUCGGUAGCCAAGUUGGUUUAAGGCGCACGACUUUAAUUUAUCACUACGAAAUCUUGUGAUCGGGCGUUCGACUCGCCCCCGGGAGAUUUUUUCCUCGAGCAA to CUCUCGGUAGCCAAGUUGGUUUAAGGCGCAGGACUUUAAUUUAUCACUACGAAAUCUUGAGAUCGGUCGUUCGGCGCGCCACCGGGAGAUUUUUUCCUCGAGCAA, the nonsense suppression falls from 0.222 to at most 0.026.

CUCUCGGUAGCCAAGUUGGUUUAAGGCGCAGGAGUUUAAUUUAUCACUACGAAAUCUUGAGAUCGGGCGUUCGACGCGCCCCCGGGAGAUUUUUUCCUCGAGCAA and CUCUCGGUAGCCAAGUUGGUUUAAGGCGCACGACUUUAAUUUAUCACUACGAAAUGUUGAGAUCGGGCGUUCGACUCGCCCCCGGGAGAUUUUUUCCUCGAGCAA cannot be ordered by nonsense suppression: at most 0.026 for the first, at most 0.026 for the second.

First: CUCUCGGUAGCCAAGUUGGUUUAAGGCGCAGGACUUUAAUUUAUCACUACGAAAUCUUGAGAUCGGGCGUUCGACUAGCCCCCGGGAGAUUUUUUCCUCGAGCAA
Second: CUCUCGGUAGCCAAGUUGGUUUAAGGCGCAGGACUUUAAUUUAUCACUACGAAAUCUUGAGAUCGGGCGCUCGACUCGCCCCCGGGAGAUUUUUUCCUCGAGCAA
The nonsense suppression of the first is lower: at most 0.026 for the first, 0.0279 for the second.

Reference: the RNAGym collection of RNA variant scans (doi:10.1101/gad.245936.114)
